MrgX1 antagonist: blocks BAM8-22 activation of human MrgX1 receptor; Q96LB2; MRGX1-HEK293 calcium flux, Fluo-4, BAM8-22 antagonism; stronger effect = lower value; B-score at 10 µM; 1.3% of 310,000 active; AID 588676;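 active means calcium-response B-score plate-corrected more than 3 library SD below zero, starting fluorescence within 5 deviations, no agonist response on first addition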;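 further: peak minus trough fluorescence over baseline after final BAM8-22 challenge near maximal dose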
Target sequence (Q96LB2 whole entry, looked up): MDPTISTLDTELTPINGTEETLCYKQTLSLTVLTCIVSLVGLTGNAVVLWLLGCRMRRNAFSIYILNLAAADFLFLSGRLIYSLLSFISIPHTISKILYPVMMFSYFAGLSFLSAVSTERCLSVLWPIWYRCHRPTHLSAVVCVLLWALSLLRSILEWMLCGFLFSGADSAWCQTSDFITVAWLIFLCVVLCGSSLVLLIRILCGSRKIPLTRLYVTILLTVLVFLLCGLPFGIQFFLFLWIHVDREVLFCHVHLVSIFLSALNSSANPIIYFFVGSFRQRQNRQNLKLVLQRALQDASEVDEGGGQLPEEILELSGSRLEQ
MrgX1 PAM: allosterically activates human MrgX1 receptor signaling. Q96LB2. MrgX1-HEK293, Fluo-4 calcium flux, FDSS; stronger effect = higher value. B-score at 10 µM. 0.63% of 310,000 active;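 active means plate-corrected calcium response at least 3 library SD above typical, normal starting fluorescence, not activating the receptor alone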;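 further: compound read alongside a low EC10 to EC30 dose of BAM8-22 agonist; peak minus trough fluorescence over baseline measured at the second addition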
MrgX1 agonist: activates human MrgX1 receptor signaling | MrgX1-HEK293 cells, Fluo-4 calcium fluorescence, agonist mode; stronger effect = higher value | B-score at 10 µM | 0.44% of 310,000 active;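 active means calcium response B-score plate-corrected fluorescence ratio at least 3 library SD, with starting fluorescence B-score inside 5 SD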
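System – MrgX1-expressing HEK293 cells · Incubation – cells plated overnight, dye loaded 0.5 h 37 °C, 0.5 h room temperature · Technique – kinetic Fluo-4 NW fluorescence of intracellular calcium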
RGS4 inh: inhibitors of human RGS4; P49798; HEK293 M3R/RGS4 inducible, Fluo-4 calcium flux; stronger effect = higher value; triggered by carbachol at its EC20; B-score at 10 µM; 0.45% of 310,000 active; AID 463165;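 active means B-score, a plate-corrected calcium signal, over three deviations above library mean, with baseline fluorescence within five deviations of library mean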;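 further: RGS4 expression induced by doxycycline in cells with stable M3 receptor; B-score is computed from the integrated fluorescence ratio over baseline after carbachol; higher B-score means a larger calcium signal and so more RGS4 inhibition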
Target sequence (P49798 whole entry, looked up): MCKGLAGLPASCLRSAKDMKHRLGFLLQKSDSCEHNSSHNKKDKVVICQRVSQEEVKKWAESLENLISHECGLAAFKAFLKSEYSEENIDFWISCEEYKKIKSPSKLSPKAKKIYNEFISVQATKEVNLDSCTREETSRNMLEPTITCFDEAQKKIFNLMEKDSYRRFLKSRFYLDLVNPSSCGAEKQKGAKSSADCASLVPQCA
RGS4 act: potentiators or activators of RGS4; B-score at 10 µM; 0.92% of 310,000 active; AID 463111; HEK293 M3R/inducible RGS4, carbachol calcium flux Fluo4; stronger effect = lower value;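 active means B-score of the integrated calcium signal more than 4 SD below the library mean, with starting fluorescence not abnormally high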;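 further: negative B-score means reduced calcium response which marks RGS4 activation or potentiation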
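Detection: kinetic calcium fluorescence imaging with Fluo4-AM dye, 2 µM / Material: HEK293 cells with stable M3R and inducible RGS4 / Schedule: recording 10 s baseline at 1 Hz, 100 s post-agonist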
MrgX1 allo conf: reconfirmed allosteric activator of human MrgX1 receptor; shares compounds with MrgX1 PAM; MrgX1-HEK293, Fluo-4 calcium fluorescence, FDSS; activation (ratio percentage), % at 10 µM; 13% of 1,200 active; AID 602413;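 active means ratio at least 3 SD above the weak peptide control, stable starting fluorescence, no direct agonism earlier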;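 further: compound followed by low BAM8-22 agonist challenge near EC20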
MrgX1 antag conf: confirmation of human MrgX1 receptor antagonists; shares compounds with MrgX1 antagonist; MrgX1-HEK293, BAM8-22 calcium flux, Fluo-4; stronger effect = lower value; remaining BAM8-22 calcium response % of control (stronger effect = lower value), % at 10 µM; 19% of 2,300 active; AID 602420;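 active means remaining agonist calcium response no higher than 100% minus 3 SD of agonist-only control wells, with starting fluorescence near control levels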;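 further: agonist BAM8-22 given at a near maximal EC90 to ECmax level; peak minus minimum fluorescence divided by baseline after agonist addition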
HEK293 Ca flux: MrgX1 antagonist counter-screen hit in parental HEK293 cells. Fluo-4 calcium fluorescence, FDSS. 2% of 4,000 active. fluorescence ratio F(max-min)/F0 at 10 µM. shares compounds with MrgX1 antagonist. AID 624111;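 active means duplicate-averaged calcium fluorescence ratio at least three times the standard deviation of buffer wells, a nonspecific response in parental cells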
HEK293 Ca counter: activity in parental HEK293 cells without MrgX1 | shares compounds with MrgX1 antagonist | parental HEK293 calcium flux, Fluo-4 fluorescence ratio; stronger effect = higher value | fluorescence ratio F(max-min)/F0 at 10 µM | 0.4% of 4,000 active;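 active means calcium fluorescence ratio, averaged over duplicates, at least 3 SD of the buffer-well ratio, meaning a nonspecific response in receptor-free cells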;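 further: untransfected parental HEK293 lacking MrgX1 used as counterscreen for MrgX1 allosteric activators; fluorescence change taken during the second addition on a kinetic imager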
HEK293 Ca cntr2: activity in parental HEK293 cells lacking MrgX1 receptor; fluorescence ratio F(max-min)/F0 at 10 µM; shares compounds with MrgX1 antagonist; 8.7% of 4,000 active; AID 624115; Fluo-4 calcium fluorescence (FDSS); stronger effect = higher value;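 active means calcium fluorescence ratio at least three times the spread of buffer wells, meaning a non-specific response in parental cells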
* marks the source's active call; other numbers are inactive results; i = inactive; · = no result shown. Hits are enriched below; roughly 3.5% of the tested compounds scored in any of these assays.

SMILES	MrgX1 antagonist	MrgX1 PAM	MrgX1 agonist	RGS4 inh	RGS4 act	MrgX1 allo conf	MrgX1 antag conf	HEK293 Ca flux	HEK293 Ca counter	HEK293 Ca cntr2
COc1ccc(C)cc1NC(=O)C1CCN(S(=O)(=O)c2ccc3c(c2)NC(=O)CO3)CC1	i	7.61*	i	i	i	i	·	i	i	i
O=C(Cn1cc2c(n1)CCCCC2)Nc1ccccc1Br	i	9.31*	i	i	i	23.5%*	·	i	i	i
Cc1c(Cc2ccccc2)sc(/N=C/c2ccc3ccccc3c2)c1C(N)=O	i	i	i	·	·	·	·	·	·	·
O=C(CSc1nnnn1C1CCCC1)Nc1ccccc1N1CCOCC1	i	7.94*	i	i	i	i	·	i	i	i
CC(C)Cc1ccc(C(C)C(=O)Nc2nccs2)cc1 (stereo not given)	-4.69*	i	i	i	i	·	72.0%*	i	i	i
CCCCn1c(SCC(=O)NCc2ccco2)nc2ccccc2c1=O	i	i	i	i	i	·	·	·	·	·
CCOc1ccccc1NC(=O)c1ccc(-n2cncn2)nc1	i	i	i	i	i	·	·	·	·	·
Oc1ccc(Br)cc1C=Nc1ccc2c3c(cccc13)CC2	i	i	i	i	i	·	·	·	·	·
COc1ccc(CN2CCC(N3CC(C)OC(C)C3)CC2)c(OC)c1 (stereo not given)	-4.77*	i	i	i	i	·	i	i	i	i
CCOC(=O)c1c(NC(=O)C2CCCCC2C(=O)O)sc2c1CCCCC2 (stereo not given)	i	15.8*	i	i	i	i	·	i	i	i
CCN(CC)CCN(Cc1cc2cc3c(cc2[nH]c1=O)OCCO3)C(=S)NC	i	i	i	i	i	·	·	·	·	·
COc1cccc(CNc2ccc(F)c(Cl)c2)c1O	i	26.5*	i	i	i	13.0%*	·	i	i	i
CCn1c(=S)[nH]c2cc(C(=O)OC)ccc2c1=O	i	8.08*	i	i	i	i	·	i	i	i
COc1cccc(CNc2ccc([N+](=O)[O-])cc2Cl)c1O	i	24.6*	i	i	i	13.0%*	·	i	i	i
Cc1nc2nc(-c3ccco3)[nH]n2c(=O)c1C	-11.7*	i	i	i	i	·	i	i	i	i
Cc1ccc(Nc2nc3ccccc3s2)c(C)c1	i	7.01*	i	i	i	i	·	i	i	i
Cc1cccn2c(=O)c(C=Nc3ccc(Cl)cc3)c(NCCO)nc12	i	i	i	i	i	·	·	·	·	·
COc1ccc(OC)c(NC(=O)Cc2coc3ccc(C)cc23)c1	i	i	i	i	i	·	·	·	·	·
CN1C(=O)/C(=C\c2ccccc2F)Sc2ccc(C(=O)NC3CCN(Cc4ccccc4)CC3)cc21	i	i	i	i	i	·	·	·	·	·
O=C(Nc1ccc(C(=O)NCCCN2CCN(c3ccc(F)cc3)CC2)cc1)C1=CSCCO1	i	i	i	i	i	·	·	·	·	·
O=C(Nc1ccc(F)cc1)C1C2CCC3C(CCC21)C3(Cl)Cl (stereo not given)	i	9.37*	i	i	i	i	·	i	i	i

Assay outcomes deposited in PubChem by Johns Hopkins Ion Channel Center.
